Test results published in ChEMBL document CHEMBL1122250, “Synthesis and bacterial metabolism of cis- and trans-2-alkyl analogues of sodium cyclamate” (1983).

Tests used:
Rattus norvegicus [1] = species on record: Rattus norvegicus; assay: Evaluated for the amine formed (during conversion of N-cycloalkylsulfamates to cycloalkylamines) in 10 mL incubation in Control rats; assay type: functional
In short: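 Fresh feces (~5 g) from control rats were suspended in prereduced anaerobic minimal medium (pH 7 ± 0.2), spun at low then high speed, and the pellet resuspended. 1.0 mL suspension plus 9 mL medium and 100 mg sulfamate ran 22–24 h at 44–45 °C with CO2 bubbling. Amine was extracted at pH 10 into CH2Cl2, derivatized with phenyl isocyanate, and read by HPLC-UV 240 nm against an external standard. Reported as total µg per 10 mL.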

Rattus norvegicus [2] = species on record: Rattus norvegicus; assay: Evaluated for the amine formed (during conversion of N-cycloalkylsulfamates to cycloalkylamines) in 10 mL incubation in cyclamate-fed rats; assay type: functional
In short: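 Rats drank 1% sodium cyclamate for at least 6 weeks; only cyclamate converters were used. Fresh feces (~5 g) were suspended in prereduced anaerobic minimal medium (pH 7 ± 0.2), and the washed bacterial pellet was resuspended. 1.0 mL suspension plus 9 mL medium and 100 mg sulfamate ran 22–24 h at 44–45 °C with CO2 bubbling. Amine was converted to phenylurea with phenyl isocyanate and quantified by HPLC-UV 240 nm against an external standard. Reported as µg per 10 mL.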

CC1CCCCC1NS(=O)(=O)[O-].[Na+] (cis isomer)
Amine formed (Rattus norvegicus [1]): 402 µg | Amine formed (Rattus norvegicus [2]): 457 µg

CC1CCCCC1NS(=O)(=O)[O-].[Na+] (stereo in doubt)
Amine formed (Rattus norvegicus [1]): 0 µg | Amine formed (Rattus norvegicus [2]): 42 µg

CCC1CCCCC1NS(=O)(=O)[O-].[Na+] (stereo in doubt)
Amine formed (Rattus norvegicus [2]): 35 µg

CC(C)C1CCCCC1NS(=O)(=O)[O-].[Na+] (stereo in doubt)
Amine formed (Rattus norvegicus [1]): 27.9 µg | Amine formed (Rattus norvegicus [2]): 37.5 µg

CCC1CCCCC1NS(=O)(=O)[O-].[Na+] (trans isomer)
Amine formed (Rattus norvegicus [1]): 0 µg | Amine formed (Rattus norvegicus [2]): 57 µg

CC(C)C1CCCCC1NS(=O)(=O)[O-].[Na+] (trans isomer)
Amine formed (Rattus norvegicus [1]): 0 µg | Amine formed (Rattus norvegicus [2]): 0 µg

O=S(=O)([O-])NC1CCCCC1.[Na+] [SODIUM CYCLAMATE]
Amine formed (Rattus norvegicus [1]): 0 µg | Amine formed (Rattus norvegicus [2]): 39 µg
